Laboratory results: ChEMBL document CHEMBL4321868, “Scaffold Simplification Strategy Leads to a Novel Generation of Dual Human Immunodeficiency Virus and Enterovirus-A71 Entry Inhibitors” (J Med Chem, 2020)
Calls of active or inactive are those of the source. The calls are words filed in the database; no cut-off is given here.

How the values were obtained:
[1] = system: Human immunodeficiency virus 1; assay: Antiviral activity against HIV1 NL4.3 infected in human MT4 cells assessed as reduction in virus-induced cytopathic effect preincubated for 30 mins followed by viral infection and measured after 5 days by MTS assay; assay type: functional, organism-based; conditions: Human immunodeficiency virus 1, NL4.3, MT4
RD [2] = assay: Cytotoxicity against human RD cells assessed as adverse effect on cell; assay type: cell-based
[3] = system: Human immunodeficiency virus 1; assay: Antiviral activity against HIV1 3B infected in human MT4 cells assessed as reduction in p24 production at 20 uM incubated for 1 hr prior to viral infection followed by compound washout and measured 8 hrs post-infection by ELISA; assay type: functional, organism-based
[4] = Cytotoxicity against human MT4 cells assessed as reduction in cell viability measured after 5 days by MTS/PES assay; assay type: cell-based
Summary of the method: (§1)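 MT-4 cells (RPMI-1640, 10% FCS, 1% L-glutamine) pre-incubated 30 min at 37 °C with compound, then infected with HIV-1 NL4.3 or HIV-2 ROD according to stock TCID50. After 5 days, CPE scored microscopically and viability read by MTS/PES at A490 to derive EC50; cytotoxicity measured by MTS/PES at 5 days in the same cells. SI = CC50/EC50. Mean ± S.D. of at least 3 experiments.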

Enterovirus A71 [5] = assay: Antiviral activity against Enterovirus A71 genotype B5 TW/70902/08 infected in human RD cells assessed as reduction in virus-induced cytopathic effect preincubated for 1 day followed by viral infection and measured after 3 days by MTS/PMS method; assay type: functional, organism-based; conditions: Enterovirus A, genotype B5 TW/70902/08, RD
Summary of the method: (§2)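 RD cells seeded in 96-well plates; next day serial compound dilutions plus virus at low MOI added. Incubation at 37 °C, 5% CO₂ until full CPE in untreated infected controls (3 days). CC50 from uninfected treated cells in the same setup; SI = CC50/EC50.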

[6] = system: Human immunodeficiency virus 2; assay: Antiviral activity against HIV-2 ROD infected in human MT4 cells assessed as reduction in virus-induced cytopathic effect preincubated for 30 mins followed by viral infection and measured after 5 days by MTS assay; conditions: Human immunodeficiency virus 2, ISOLATE ROD
[7] = target: Envelope glycoprotein gp160 (Human immunodeficiency virus 1) (UniProt Q6QLK5); assay: Binding affinity to recombinant HIV1 3B gp120 by SPR analysis
Sequence of Envelope glycoprotein gp160 (Human immunodeficiency virus 1) (Q6QLK5 1-814): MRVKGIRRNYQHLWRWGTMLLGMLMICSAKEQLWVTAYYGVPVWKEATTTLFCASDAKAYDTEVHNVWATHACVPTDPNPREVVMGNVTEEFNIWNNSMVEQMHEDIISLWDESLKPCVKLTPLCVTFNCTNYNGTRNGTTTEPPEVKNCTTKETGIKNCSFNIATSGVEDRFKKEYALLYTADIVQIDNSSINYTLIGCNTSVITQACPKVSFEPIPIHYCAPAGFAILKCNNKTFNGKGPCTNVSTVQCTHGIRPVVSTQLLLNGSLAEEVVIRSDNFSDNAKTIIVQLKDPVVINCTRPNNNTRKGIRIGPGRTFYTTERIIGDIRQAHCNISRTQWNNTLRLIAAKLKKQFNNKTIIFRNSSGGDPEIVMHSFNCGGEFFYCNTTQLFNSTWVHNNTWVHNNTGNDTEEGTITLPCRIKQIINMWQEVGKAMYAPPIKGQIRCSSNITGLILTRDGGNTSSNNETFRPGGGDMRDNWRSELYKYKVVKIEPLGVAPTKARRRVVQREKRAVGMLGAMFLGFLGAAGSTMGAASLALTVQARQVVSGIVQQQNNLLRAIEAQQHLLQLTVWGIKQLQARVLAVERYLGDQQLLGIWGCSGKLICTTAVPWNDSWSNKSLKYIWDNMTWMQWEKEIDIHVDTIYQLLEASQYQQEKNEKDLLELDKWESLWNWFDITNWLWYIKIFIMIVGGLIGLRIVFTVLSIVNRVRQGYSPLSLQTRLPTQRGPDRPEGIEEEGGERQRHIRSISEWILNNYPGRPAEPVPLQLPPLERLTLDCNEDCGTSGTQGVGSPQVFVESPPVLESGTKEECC

[8] = Selectivity ratio of EC50 for Enterovirus A 71 BrCr infected in human RD cells to EC50 for Enterovirus A 71 genotype B2 11316 infected in human RD cells; assay type: functional
Enterovirus A71 [9] = assay: Antiviral activity against Enterovirus A 71 BrCr infected in human RD cells assessed as reduction in virus-induced cytopathic effect preincubated for 1 day followed by viral infection and measured after 3 days by MTS/PMS method; assay type: functional, organism-based; conditions: strain BRCR
Summary of the method: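 RD cells seeded in 96-well plates; next day serial compound dilutions plus virus at low MOI added. Incubation at 37 °C, 5% CO₂ until full CPE in untreated infected controls (3 days). Viability read by MTS/PMS; EC50 as 50% inhibition of virus-induced death from dose-response curves. CC50 from uninfected treated cells in the same setup; SI = CC50/EC50.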

Enterovirus A71 [10] = assay: Antiviral activity against Enterovirus A 71 BrCr infected in human RD cells assessed as reduction in viral RNA level at 20 uM treated 1 to 4 hrs post-infection and measured 8 hrs post-infection by RT-qPCR analysis; assay type: functional, strain BRCR; parameters: scale not given: the % may be the effect or the level left
Summary of the method: (§3)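 RD cells grown to confluence; compound at 20 μM in 2% FBS medium added 1 h before or 1, 2, 4 h after EV-A71 BrCr infection (MOI 1). Pirodavir 20 μM as entry-inhibitor reference; infected untreated cells as controls. At 8 h post-infection, intracellular RNA isolated and viral RNA quantified by RT-qPCR.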

Enterovirus A71 [11] = assay: Antiviral activity against Enterovirus A71 genotype B2 11316 infected in human RD cells assessed as reduction in virus-induced cytopathic effect preincubated for 1 day followed by viral infection and measured after 3 days by MTS/PMS method; assay type: functional, organism-based; conditions: Enterovirus A, genotype B2 11316, RD; summary of the method: as §2
HeLa = assay: Binding affinity to capsid protein VP1 five fold axis in Enterovirus A71 genotype B2 11316 infected in human HeLa cells at 20 uM measured after 1 hr by cryo-electron microscopic analysis; assay type: cell-based
[12] = target: Envelope glycoprotein gp160 (Human immunodeficiency virus 1) (UniProt Q6QLK5); assay: (§4) Inhibition of biotinylated-heparin binding to recombinant HIV1 3B gp120 by SPR analysis
Summary of the method: (§5)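 SPR at 25 °C in PBS with 5% DMSO, 0.005% Tween20, pH 7.4. Minimally biotinylated heparin captured (880 RU) on streptavidin chip. Recombinant HIV-1 IIIB gp120 (10 nM) alone or premixed with a compound concentration range injected 2 min at 10 μl/min; regenerated with 1 M NaCl/10 mM NaOH. Double-referenced; RU converted to % inhibition vs gp120 alone; nonlinear fit, three experiments.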

[13] = target: Envelope glycoprotein gp160 (Human immunodeficiency virus 1, UniProt Q6QLK5); assay: as §4; summary of the method: as §5
Sequence of Envelope glycoprotein gp160 (Q6QLK5 whole entry): as the sequence (Q6QLK5 1-814) above

RD [14] = assay: Cytotoxicity against human RD cells assessed as induction of cell morphological changes; assay type: cell-based
Enterovirus A71 [15] = assay: Antiviral activity against Enterovirus A 71 BrCr infected in human RD cells assessed as reduction in viral RNA level at 20 uM administered at onset of infection measured 8 hrs post-infection by RT-qPCR analysis relative to control; assay type: functional, strain BRCR; parameters: scale not given: the % may be the effect or the level left
Enterovirus A71 [16] = assay: Antiviral activity against Enterovirus A 71 BrCr harboring VP1 S184T mutant infected in human RD cells assessed as reduction in virus-induced cytopathic effect preincubated for 1 day followed by viral infection and measured after 3 days by MTS/PMS method; assay type: functional, organism-based, strain BRCR
Enterovirus A71 [17] = assay: Antiviral activity against Enterovirus A 71 BrCr harboring VP1 P246S mutant infected in human RD cells assessed as reduction in virus-induced cytopathic effect preincubated for 1 day followed by viral infection and measured after 3 days by MTS/PMS method; assay type: functional, organism-based, strain BRCR
Enterovirus A71 [18] = assay: Antiviral activity against Enterovirus A71 genotype C2 H08300 461812 infected in human RD cells assessed as reduction in virus-induced cytopathic effect preincubated for 1 day followed by viral infection and measured after 3 days by MTS/PMS method; assay type: functional, organism-based; conditions: Enterovirus A, genotype C2 H08300 461812, RD; summary of the method: as §2
[19] = Selectivity ratio of EC50 for Enterovirus A 71 BrCr infected in human RD cells to EC50 for Enterovirus A 71 genotype C4 TW/1956/05 infected in human RD cells; assay type: functional
[20] = system: Human immunodeficiency virus 1; assay: Antiviral activity against HIV1 3B infected in human MT4 cells assessed as reduction in p24 production at 20 uM administered at onset of infection measured 8 hrs post-infection by ELISA; assay type: functional, organism-based
Enterovirus A71 [21] = assay: Antiviral activity against Enterovirus A 71 BrCr infected in human RD cells assessed as reduction in viral RNA level at 20 uM preincubated for 1 hr followed by viral infection and measured 8 hrs post-infection by RT-qPCR analysis relative to control; assay type: functional, strain BRCR; parameters: scale not given: the % may be the effect or the level left; summary of the method: as §3
[22] = Selectivity index, ratio of CC50 for human MT4 cells to EC50 for HIV-1 NL4.3 infected in human MT4 cells
[23] = Selectivity index, ratio of CC50 for human RD cells to EC50 for Enterovirus A71 BrCr infected in human RD cells; assay type: toxicity, cell-based; conditions: read-out: Ratio CC50/EC50; summary of the method: as §2
Enterovirus A71 [24] = assay: Antiviral activity against Enterovirus A 71 BrCr harboring VP1 S184T/P246S mutant infected in human RD cells assessed as reduction in virus-induced cytopathic effect preincubated for 1 day followed by viral infection and measured after 3 days by MTS/PMS method; assay type: functional, organism-based, strain BRCR
[25] = Selectivity index, ratio of CC50 for human MT4 cells to EC50 for HIV1 NL4.3 infected in human MT4 cells; assay type: toxicity, cell-based; conditions: read-out: Ratio CC50/EC50; summary of the method: as §1
Enterovirus A71 [26] = assay: Antiviral activity against Enterovirus A71 genotype C4 TW/1956/05 infected in human RD cells assessed as reduction in virus-induced cytopathic effect preincubated for 1 day followed by viral infection and measured after 3 days by MTS/PMS method; assay type: functional, organism-based; conditions: Enterovirus A, genotype C4 TW/1956/05, RD; summary of the method: as §2

O=C(CCC(CCC(=O)NC(Cc1c(-c2cc(C(=O)O)cc(C(=O)O)c2)[nH]c2ccccc12)C(=O)O)(CCC(=O)NC(Cc1c(-c2cc(C(=O)O)cc(C(=O)O)c2)[nH]c2ccccc12)C(=O)O)[N+](=O)[O-])NC(Cc1c(-c2cc(C(=O)O)cc(C(=O)O)c2)[nH]c2ccccc12)C(=O)O (stereo not drawn)
EC50 [1]: 270 nM
Activity (RD [2]): Non-Toxic
Activity [3]: Active
CC50 at 120 h [4]: > 100000 nM
EC50 (Enterovirus A71 [5]): 81 nM
EC50 [6]: 630 nM
Activity [7]: Dose-dependent effect
Ratio EC50 [8]: 2
EC50 (Enterovirus A71 [9]): 350 nM
EC90 (Enterovirus A71 [9]): 550 nM
Activity (Enterovirus A71 [10]): 0%
EC50 (Enterovirus A71 [11]): 179 nM
Activity (HeLa): Active
inhibition [12]: Dose-dependent effect
IC50 [13]: 982 nM
Activity (RD [14]): Non-Toxic
Activity (Enterovirus A71 [15]): 100%
EC50 (Enterovirus A71 [16]): 2350 nM
EC50 (Enterovirus A71 [17]): 1960 nM
EC50 (Enterovirus A71 [18]): 57 nM
Ratio EC50 [19]: 9
Activity [20]: Active
Activity (Enterovirus A71 [21]): 100%
selectivity ratio [22]: > 370
selectivity ratio [23]: > 203
EC50 (Enterovirus A71 [24]): 2180 nM
selectivity ratio [25]: > 370
EC50 (Enterovirus A71 [26]): 38 nM
